Tested on: Fibroblast
Assay: Multiplex assay against human fibroblast
Type: toxicity, cell-based
Outline: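 On a CQ1 microscope at 37°C and 5% CO2, live cells were imaged after compound addition. They had been stained at seeding with Hoechst33342, BioTracker Green Microtubule Cytoskeleton Dye, MitoTracker Red and Annexin V Alexa Fluor 680. CellPathfinder machine-learning gating assigned cells to Hoechst high-intensity objects or normal cells, normal cells to healthy, pyknosed or fragmented nuclei, and pyknosed cells to mitotic or apoptotic. Tubulin, mitochondrial-mass and membrane-permeability phenotypes are per cents of healthy-nucleus cells.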

[1] = 12 h, 1 µM, compound concentration 1 uM, replicate 1
[2] = 12 h, 1 µM, compound concentration 1 uM, replicate 2
[3] = 12 h, 10 µM, compound concentration 10 uM, replicate 1
[4] = 12 h, 10 µM, compound concentration 10 uM, replicate 2
[5] = 24 h, 1 µM, compound concentration 1 uM, replicate 1
[6] = 24 h, 1 µM, compound concentration 1 uM, replicate 2
[7] = 24 h, 10 µM, compound concentration 10 uM, replicate 1
[8] = 24 h, 10 µM, compound concentration 10 uM, replicate 2
[9] = 48 h, 1 µM, compound concentration 1 uM, replicate 1
[10] = 48 h, 1 µM, compound concentration 1 uM, replicate 2
[11] = 48 h, 10 µM, compound concentration 10 uM, replicate 1
[12] = 48 h, 10 µM, compound concentration 10 uM, replicate 2

## O=C(Nc1cccnn1)N1CCC(=Cc2cccc(Oc3ccc(C(F)(F)F)cn3)c2)CC1
[1]
  Population Apoptotic (%): 59%
  Population Fragmented Nuclei (%): 24%
  Population Healthy Nuclei (%): 56%
  Population Hoechst High Intensity Objects (%): 10%
  Population Membrane Permeable-Phenotype (%): 20%
  Population Mitochondria Different-Phenotype (%): 10%
  Population Normal (%): 89%
  Population Pyknosed Nuclei (%): 18%
  Population Tubulin-Different-Phenotype (%): 28%
  Total Cell Count: 217
[2]
  Population Apoptotic (%): 60%
  Population Fragmented Nuclei (%): 71%
  Population Healthy Nuclei (%): 17%
  Population Hoechst High Intensity Objects (%): 44%
  Population Membrane Permeable-Phenotype (%): 25%
  Population Mitochondria Different-Phenotype (%): 0%
  Population Mitotic Cells (%): 40%
  Population Normal (%): 55%
  Population Pyknosed Nuclei (%): 10%
  Population Tubulin-Different-Phenotype (%): 25%
  Total Cell Count: 83
[3]
  Population Apoptotic (%): 73%
  Population Fragmented Nuclei (%): 34%
  Population Healthy Nuclei (%): 52%
  Population Hoechst High Intensity Objects (%): 14%
  Population Membrane Permeable-Phenotype (%): 6%
  Population Mitochondria Different-Phenotype (%): 5%
  Population Mitotic Cells (%): 26%
  Population Normal (%): 85%
  Population Pyknosed Nuclei (%): 13%
  Population Tubulin-Different-Phenotype (%): 7%
  Total Cell Count: 170
[4]
  Population Apoptotic (%): 25%
  Population Fragmented Nuclei (%): 50%
  Population Healthy Nuclei (%): 37%
  Population Hoechst High Intensity Objects (%): 24%
  Population Membrane Permeable-Phenotype (%): 12%
  Population Mitochondria Different-Phenotype (%): 12%
  Population Mitotic Cells (%): 75%
  Population Normal (%): 75%
  Population Pyknosed Nuclei (%): 12%
  Population Tubulin-Different-Phenotype (%): 4%
  Total Cell Count: 85
[5]
  Population Apoptotic (%): 72%
  Population Fragmented Nuclei (%): 28%
  Population Healthy Nuclei (%): 58%
  Population Hoechst High Intensity Objects (%): 6%
  Population Membrane Permeable-Phenotype (%): 9%
  Population Mitochondria Different-Phenotype (%): 12%
  Population Mitotic Cells (%): 27%
  Population Normal (%): 93%
  Population Pyknosed Nuclei (%): 13%
  Population Tubulin-Different-Phenotype (%): 27%
  Total Cell Count: 238
[6]
  Population Apoptotic (%): 60%
  Population Fragmented Nuclei (%): 60%
  Population Healthy Nuclei (%): 28%
  Population Hoechst High Intensity Objects (%): 42%
  Population Membrane Permeable-Phenotype (%): 23%
  Population Mitochondria Different-Phenotype (%): 23%
  Population Mitotic Cells (%): 40%
  Population Normal (%): 57%
  Population Pyknosed Nuclei (%): 11%
  Population Tubulin-Different-Phenotype (%): 38%
  Total Cell Count: 78
[7]
  Population Apoptotic (%): 65%
  Population Fragmented Nuclei (%): 28%
  Population Healthy Nuclei (%): 57%
  Population Hoechst High Intensity Objects (%): 18%
  Population Membrane Permeable-Phenotype (%): 1%
  Population Mitochondria Different-Phenotype (%): 2%
  Population Mitotic Cells (%): 35%
  Population Normal (%): 81%
  Population Pyknosed Nuclei (%): 13%
  Population Tubulin-Different-Phenotype (%): 2%
  Total Cell Count: 179
[8]
  Population Apoptotic (%): 33%
  Population Fragmented Nuclei (%): 51%
  Population Healthy Nuclei (%): 38%
  Population Hoechst High Intensity Objects (%): 23%
  Population Membrane Permeable-Phenotype (%): 12%
  Population Mitochondria Different-Phenotype (%): 8%
  Population Mitotic Cells (%): 66%
  Population Normal (%): 76%
  Population Pyknosed Nuclei (%): 9%
  Population Tubulin-Different-Phenotype (%): 20%
  Total Cell Count: 81

## O=C1N/C(=N/c2ccccc2F)S/C1=C\c1ccc(C(=O)O)cc1
[1]
  Population Apoptotic (%): 68%
  Population Fragmented Nuclei (%): 29%
  Population Healthy Nuclei (%): 37%
  Population Hoechst High Intensity Objects (%): 13%
  Population Membrane Permeable-Phenotype (%): 27%
  Population Mitochondria Different-Phenotype (%): 2%
  Population Mitotic Cells (%): 31%
  Population Normal (%): 86%
  Population Pyknosed Nuclei (%): 32%
  Population Tubulin-Different-Phenotype (%): 19%
  Total Cell Count: 112
[2]
  Population Apoptotic (%): 0%
  Population Fragmented Nuclei (%): 3%
  Population Healthy Nuclei (%): 92%
  Population Hoechst High Intensity Objects (%): 8%
  Population Membrane Permeable-Phenotype (%): 6%
  Population Mitochondria Different-Phenotype (%): 16%
  Population Mitotic Cells (%): 100%
  Population Normal (%): 91%
  Population Pyknosed Nuclei (%): 3%
  Population Tubulin-Different-Phenotype (%): 24%
  Total Cell Count: 66
[3]
  Population Apoptotic (%): 67%
  Population Fragmented Nuclei (%): 29%
  Population Healthy Nuclei (%): 51%
  Population Hoechst High Intensity Objects (%): 60%
  Population Membrane Permeable-Phenotype (%): 36%
  Population Mitochondria Different-Phenotype (%): 6%
  Population Mitotic Cells (%): 32%
  Population Normal (%): 39%
  Population Pyknosed Nuclei (%): 19%
  Population Tubulin-Different-Phenotype (%): 51%
  Total Cell Count: 406
[4]
  Population Apoptotic (%): 44%
  Population Fragmented Nuclei (%): 4%
  Population Healthy Nuclei (%): 81%
  Population Hoechst High Intensity Objects (%): 8%
  Population Membrane Permeable-Phenotype (%): 1%
  Population Mitochondria Different-Phenotype (%): 9%
  Population Mitotic Cells (%): 55%
  Population Normal (%): 91%
  Population Pyknosed Nuclei (%): 14%
  Population Tubulin-Different-Phenotype (%): 9%
  Total Cell Count: 59
[5]
  Population Apoptotic (%): 55%
  Population Fragmented Nuclei (%): 26%
  Population Healthy Nuclei (%): 47%
  Population Hoechst High Intensity Objects (%): 14%
  Population Membrane Permeable-Phenotype (%): 36%
  Population Mitochondria Different-Phenotype (%): 5%
  Population Mitotic Cells (%): 45%
  Population Normal (%): 85%
  Population Pyknosed Nuclei (%): 26%
  Population Tubulin-Different-Phenotype (%): 41%
  Total Cell Count: 89
[6]
  Population Apoptotic (%): 0%
  Population Fragmented Nuclei (%): 7%
  Population Healthy Nuclei (%): 85%
  Population Hoechst High Intensity Objects (%): 5%
  Population Membrane Permeable-Phenotype (%): 5%
  Population Mitochondria Different-Phenotype (%): 10%
  Population Mitotic Cells (%): 100%
  Population Normal (%): 94%
  Population Pyknosed Nuclei (%): 7%
  Population Tubulin-Different-Phenotype (%): 23%
  Total Cell Count: 69
[7]
  Population Apoptotic (%): 65%
  Population Fragmented Nuclei (%): 18%
  Population Healthy Nuclei (%): 63%
  Population Hoechst High Intensity Objects (%): 20%
  Population Membrane Permeable-Phenotype (%): 29%
  Population Mitochondria Different-Phenotype (%): 5%
  Population Mitotic Cells (%): 34%
  Population Normal (%): 79%
  Population Pyknosed Nuclei (%): 18%
  Population Tubulin-Different-Phenotype (%): 33%
  Total Cell Count: 181
[8]
  Population Apoptotic (%): 60%
  Population Fragmented Nuclei (%): 5%
  Population Healthy Nuclei (%): 88%
  Population Hoechst High Intensity Objects (%): 5%
  Population Membrane Permeable-Phenotype (%): 2%
  Population Mitochondria Different-Phenotype (%): 6%
  Population Mitotic Cells (%): 40%
  Population Normal (%): 94%
  Population Pyknosed Nuclei (%): 5%
  Population Tubulin-Different-Phenotype (%): 16%
  Total Cell Count: 73
[9]
  Population Apoptotic (%): 52%
  Population Fragmented Nuclei (%): 35%
  Population Healthy Nuclei (%): 46%
  Population Hoechst High Intensity Objects (%): 19%
  Population Membrane Permeable-Phenotype (%): 20%
  Population Mitochondria Different-Phenotype (%): 0%
  Population Mitotic Cells (%): 47%
  Population Normal (%): 80%
  Population Pyknosed Nuclei (%): 17%
  Population Tubulin-Different-Phenotype (%): 20%
  Total Cell Count: 118
[10]
  Population Apoptotic (%): 50%
  Population Fragmented Nuclei (%): 26%
  Population Healthy Nuclei (%): 71%
  Population Hoechst High Intensity Objects (%): 30%
  Population Membrane Permeable-Phenotype (%): 18%
  Population Mitochondria Different-Phenotype (%): 3%
  Population Mitotic Cells (%): 50%
  Population Normal (%): 69%
  Population Pyknosed Nuclei (%): 1%
  Population Tubulin-Different-Phenotype (%): 33%
  Total Cell Count: 161
[11]
  Population Apoptotic (%): 53%
  Population Fragmented Nuclei (%): 43%
  Population Healthy Nuclei (%): 47%
  Population Hoechst High Intensity Objects (%): 56%
  Population Membrane Permeable-Phenotype (%): 29%
  Population Mitochondria Different-Phenotype (%): 2%
  Population Mitotic Cells (%): 46%
  Population Normal (%): 43%
  Population Pyknosed Nuclei (%): 9%
  Population Tubulin-Different-Phenotype (%): 36%
  Total Cell Count: 370
[12]
  Population Apoptotic (%): 40%
  Population Fragmented Nuclei (%): 23%
  Population Healthy Nuclei (%): 69%
  Population Hoechst High Intensity Objects (%): 15%
  Population Membrane Permeable-Phenotype (%): 16%
  Population Mitochondria Different-Phenotype (%): 0%
  Population Mitotic Cells (%): 60%
  Population Normal (%): 84%
  Population Pyknosed Nuclei (%): 6%
  Population Tubulin-Different-Phenotype (%): 18%
  Total Cell Count: 90

From ChEMBL document CHEMBL4689842, “EUbOPEN Chemogenomics Library wave 1” (2021)
